Our source for the Ki and Ratio values is ChEMBL document CHEMBL1128667 (J Med Chem, 1995).

Usually Ki stands for the equilibrium dissociation constant of an inhibitor or competing ligand from its target.

A value given as a limit tells only on which side of the number the result lay.

Sequence of Mu-type opioid receptor (P33535 whole entry): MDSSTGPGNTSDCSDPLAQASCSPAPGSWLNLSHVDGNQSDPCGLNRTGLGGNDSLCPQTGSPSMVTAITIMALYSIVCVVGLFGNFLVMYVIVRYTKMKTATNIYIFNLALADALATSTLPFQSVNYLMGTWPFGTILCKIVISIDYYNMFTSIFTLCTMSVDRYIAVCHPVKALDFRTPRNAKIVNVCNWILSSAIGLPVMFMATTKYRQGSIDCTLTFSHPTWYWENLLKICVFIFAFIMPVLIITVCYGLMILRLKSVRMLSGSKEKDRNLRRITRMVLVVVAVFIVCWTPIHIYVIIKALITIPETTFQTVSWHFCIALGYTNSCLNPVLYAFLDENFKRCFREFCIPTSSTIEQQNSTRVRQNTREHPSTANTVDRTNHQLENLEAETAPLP

The target in the first assay is Kappa-type opioid receptor (Cavia porcellus, UniProt P41144). Nature of the assay: Ability to inhibit [3H]U-69593 binding to guinea pig Opioid receptor kappa 1. The method, boiled down: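 Guinea pig brain membranes depleted of μ and δ sites by BIT/FIT pretreatment, labelled with [3H]U69,593 (1.2-2.3 nM), 4-6 h at 25 °C in 50 mM Tris-HCl pH 7.4 with protease inhibitors and 1 μg/mL captopril. Nonspecific with 1 μM U69,593. 8–10 concentrations, run twice; IC50 and slope factor from curve fitting.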
Sequence of Kappa-type opioid receptor (P41144 whole entry): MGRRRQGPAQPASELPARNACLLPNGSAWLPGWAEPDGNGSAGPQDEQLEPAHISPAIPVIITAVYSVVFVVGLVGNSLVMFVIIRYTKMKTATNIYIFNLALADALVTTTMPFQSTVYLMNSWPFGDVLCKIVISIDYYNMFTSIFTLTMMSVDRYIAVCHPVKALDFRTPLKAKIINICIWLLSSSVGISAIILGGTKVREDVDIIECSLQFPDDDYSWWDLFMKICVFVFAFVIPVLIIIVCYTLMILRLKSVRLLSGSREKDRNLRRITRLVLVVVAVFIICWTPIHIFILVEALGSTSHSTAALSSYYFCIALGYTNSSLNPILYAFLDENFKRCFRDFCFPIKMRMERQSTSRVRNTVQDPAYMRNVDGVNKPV
Take `CN1CCC2(c3cccc(O)c3)CC(=O)/C(=C/c3ccc4ccccc4c3)C1C2` (stereo not drawn): the Ki was greater than 500 nM.
The same measure, in the same setting: to `CN1CCC2(c3cccc(O)c3)CC(=O)/C(=C/c3cccc(I)c3)C1C2` (stereo not drawn) belongs greater than 500 nM; to `CN1CCC2(c3cccc(O)c3)CC(=O)/C(=C/C3CC3)C1C2` (stereo not drawn), greater than 500 nM.
The same measure, in the same setting: to `COc1cccc(C23CCN(C)C(C2)/C(=C\c2ccccc2)C(=O)C3)c1` (single isomer, unassigned; (+)) [listing 1 of 2 here] belongs greater than 500 nM; to `CN1CCC2(c3cccc(O)c3)CC(=O)/C(=C/c3ccccc3)C1C2` (single isomer, unassigned; (+)) [listing 1 of 2 here], 1090 nM.
`COc1ccc(/C=C2/C(=O)CC3(c4cccc(O)c4)CCN(C)C2C3)cc1` (single isomer, unassigned; (+)) [listing 1 of 2 here] registered a Ki greater than 500 nM.
Same read-out and setting: to `CN1CCC2(c3cccc(O)c3)CC(=O)/C(=C/c3ccc(I)cc3)C1C2` (single isomer, unassigned; (+)) belongs greater than 1000 nM; to `CN1CCC2(c3cccc(O)c3)CC(=O)CC1C2` (single isomer, unassigned; (+)), 2540 nM.
As for `CN1CCC2(c3cccc(O)c3)CC(=O)/C(=C/c3ccc(Cl)cc3)C1C2` (single isomer, unassigned; (-)) [listing 1 of 2 here], the inhibitory constant (Ki) was greater than 500 nM.
Same read-out and setting: to `COc1cccc(/C=C2/C(=O)CC3(c4cccc(O)c4)CCN(C)C2C3)c1` (stereo in doubt; 6) belongs greater than 500 nM; to `CN1CCC2(c3cccc(O)c3)CC(=O)/C(=C/c3cccc(Cl)c3)C1C2` (stereo in doubt; 7), 246 nM.
On the same count and under the same terms, to `COc1cccc(C23CCN(C)C(C2)/C(=C\c2ccccc2)C(=O)C3)c1` (stereo in doubt; 10) belongs greater than 1000 nM; to `CN1CCC2(c3cccc(O)c3)CC(=O)/C(=C/c3cccc(Cl)c3)C1C2` (stereo in doubt; (+)-7), greater than 500 nM.
With `CN1CCC2(c3cccc(O)c3)CC(=O)/C(=C/c3ccccc3)C1C2` (stereo in doubt; (-)-2), the inhibition constant Ki came out at 889 nM.
Same read-out and setting: to `CN1CCC2(c3cccc(O)c3)CC(=O)/C(=C/c3cccc(Cl)c3)C1C2` (stereo in doubt; (-)-7) belongs greater than 500 nM.

Another assay has as its system Sigma 2 receptor. Nature of the assay: Ratio of binding affinity towards guinea-pig brain […] receptor to rat liver sigma-2 receptor.
Consider `CN1CCC2(c3cccc(O)c3)CC(=O)/C(=C/c3ccc4ccccc4c3)C1C2` (stereo not drawn), for which the Ratio worked out at 0.21.
Turning to `CN1CCC2(c3cccc(O)c3)CC(=O)/C(=C/c3cccc(I)c3)C1C2` (stereo not drawn), the Ratio turned out to be 68.
The same measure, in the same setting: the same measure for `CN1CCC2(c3cccc(O)c3)CC(=O)/C(=C/C3CC3)C1C2` (stereo not drawn): 0.18; for `CN1CCC2(c3cccc(O)c3)CC(=O)/C(=C/c3ccc(I)cc3)C1C2` (single isomer, unassigned; (+)): 32; for `CN1CCC2(c3cccc(O)c3)CC(=O)/C(=C/c3ccccc3)C1C2` (single isomer, unassigned; (+)) [listing 2 of 2 here]: 79.
Regarding `COc1ccc(/C=C2/C(=O)CC3(c4cccc(O)c4)CCN(C)C2C3)cc1` (single isomer, unassigned; (+)) [listing 2 of 2 here], the Ratio was 88.
Regarding `COc1cccc(/C=C2/C(=O)CC3(c4cccc(O)c4)CCN(C)C2C3)c1` (single isomer, unassigned; (+)), the Ratio was 157.
As for `COc1cccc(C23CCN(C)C(C2)/C(=C\c2ccccc2)C(=O)C3)c1` (single isomer, unassigned; (+)) [listing 2 of 2 here], the Ratio came out at 2.8.
Turning to `CN1CCC2(c3cccc(O)c3)CC(=O)/C(=C/c3ccc(Cl)cc3)C1C2` (single isomer, unassigned; (-)) [listing 2 of 2 here], the Ratio came to 0.69.
For `COc1ccc(/C=C2/C(=O)CC3(c4cccc(O)c4)CCN(C)C2C3)cc1` (single isomer, unassigned; (-)), the Ratio was 0.1.

Another assay has as its target Sigma 2 receptor. Nature of the assay: Ability to inhibit [3H](+)-DTG binding to rat liver Sigma receptor type 2 in presence of dextrallorphan. The method, boiled down:
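Rat liver membranes (male Sprague–Dawley, 150–200 g; Tris/sucrose homogenisation, differential centrifugation, 25 °C preincubation). 160 μg protein with 5 nM [3H]DTG plus 1 μM dextrallorphan to mask σ1, 50 mM Tris-HCl pH 8.0, 120 min at 25 °C. Nonspecific with 10 μM haloperidol. Filtration. 12 concentrations (0.05–10 000 or 0.5–100 000 nM); Ki via Cheng–Prusoff with Scatchard Kd; 2–3 experiments in duplicate, ±SEM.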
As to `CN1CCC2(c3cccc(O)c3)CC(=O)/C(=C/c3ccc4ccccc4c3)C1C2` (stereo not drawn), the inhibitory constant (Ki) is 80.2 nM.
As for `CN1CCC2(c3cccc(O)c3)CC(=O)/C(=C/c3cccc(I)c3)C1C2` (stereo not drawn), the Ki came out at 24 nM.
Still for that read-out and setting: to `CN1CCC2(c3cccc(O)c3)CC(=O)/C(=C/C3CC3)C1C2` (stereo not drawn) belongs 356 nM; to `COc1cccc(C23CCN(C)C(C2)/C(=C\c2ccccc2)C(=O)C3)c1` (single isomer, unassigned; (+)) [listing 1 of 2 here], 52 nM; to `CN1CCC2(c3cccc(O)c3)CC(=O)/C(=C/c3ccccc3)C1C2` (single isomer, unassigned; (+)) [listing 1 of 2 here], 16.5 nM.
Same read-out and setting: the same measure for `COc1ccc(/C=C2/C(=O)CC3(c4cccc(O)c4)CCN(C)C2C3)cc1` (single isomer, unassigned; (+)) [listing 1 of 2 here]: 21.6 nM.
For the compound `CN1CCC2(c3cccc(O)c3)CC(=O)/C(=C/c3ccc(I)cc3)C1C2` (single isomer, unassigned; (+)), the Ki was 52.6 nM.
Consider `CN1CCC2(c3cccc(O)c3)CC(=O)/C(=C/c3ccc(Cl)cc3)C1C2` (single isomer, unassigned; (-)) [listing 1 of 2 here], for which the Ki came out at 26.5 nM.
The same measure, in the same setting: the same measure for `COc1cccc(/C=C2/C(=O)CC3(c4cccc(O)c4)CCN(C)C2C3)c1` (stereo in doubt; 6): 44.3 nM.
Still for that read-out and setting: the same measure for `CN1CCC2(c3cccc(O)c3)CC(=O)/C(=C/c3cccc(Cl)c3)C1C2` (stereo in doubt; 7): 34.5 nM; for `COc1cccc(C23CCN(C)C(C2)/C(=C\c2ccccc2)C(=O)C3)c1` (stereo in doubt; 10): 81.7 nM; for `CN1CCC2(c3cccc(O)c3)CC(=O)/C(=C/c3cccc(Cl)c3)C1C2` (stereo in doubt; (+)-7): 22.4 nM.
On the same count and under the same terms, the same measure for `CN1CCC2(c3cccc(O)c3)CC(=O)/C(=C/c3ccccc3)C1C2` (stereo in doubt; (-)-2): 154 nM; for `CN1CCC2(c3cccc(O)c3)CC(=O)/C(=C/c3cccc(Cl)c3)C1C2` (stereo in doubt; (-)-7): 123 nM.

Another assay has as its target Mu-type opioid receptor (Rattus norvegicus, UniProt P33535). Nature of the assay: Ability to inhibit [3H]DAMGO binding to rat brain Opioid receptor mu 1. The method, boiled down: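 Rat brain membranes labelled with [3H]DAMGO (1-3 nM), 4 h at 25 °C in 50 mM Tris-HCl pH 7.4 with protease inhibitor cocktail. Nonspecific with 20 μM levallorphan. 8–10 concentrations, run twice; dilutions in Tris with 1 mg/mL BSA, 1 mM stocks in Tris containing 10% DMSO/5% Emulphor. IC50 and slope factor from curve fitting.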
Compound `CN1CCC2(c3cccc(O)c3)CC(=O)/C(=C/c3ccc4ccccc4c3)C1C2` (stereo not drawn) registered a Ki of 2.2 nM.
With `CN1CCC2(c3cccc(O)c3)CC(=O)/C(=C/c3cccc(I)c3)C1C2` (stereo not drawn), the inhibition constant Ki is 9.1 nM.
Still for that read-out and setting: to `CN1CCC2(c3cccc(O)c3)CC(=O)/C(=C/C3CC3)C1C2` (stereo not drawn) belongs 11.2 nM.
As for `CN1CCC2(c3cccc(O)c3)CC(=O)/C(=C/c3ccccc3)C1C2` (single isomer, unassigned; (+)) [listing 1 of 2 here], the inhibition constant Ki came to 37.6 nM.
Same read-out and setting: the same measure for `COc1ccc(/C=C2/C(=O)CC3(c4cccc(O)c4)CCN(C)C2C3)cc1` (single isomer, unassigned; (+)) [listing 1 of 2 here]: 3.9 nM; for `CN1CCC2(c3cccc(O)c3)CC(=O)/C(=C/c3ccc(I)cc3)C1C2` (single isomer, unassigned; (+)): 26.7 nM; for `CN1CCC2(c3cccc(O)c3)CC(=O)CC1C2` (single isomer, unassigned; (+)): 35.5 nM.
On the same count and under the same terms, the same measure for `CN1CCC2(c3cccc(O)c3)CC(=O)/C(=C/c3ccc(Cl)cc3)C1C2` (single isomer, unassigned; (-)) [listing 1 of 2 here]: 48.2 nM; for `COc1cccc(/C=C2/C(=O)CC3(c4cccc(O)c4)CCN(C)C2C3)c1` (stereo in doubt; 6): 11.8 nM.
In turn, `CN1CCC2(c3cccc(O)c3)CC(=O)/C(=C/c3cccc(Cl)c3)C1C2` (stereo in doubt; 7) registered a Ki of 23.2 nM.
`COc1cccc(C23CCN(C)C(C2)/C(=C\c2ccccc2)C(=O)C3)c1` (stereo in doubt; 10) returned an inhibition constant Ki greater than 250 nM.
Same read-out and setting: to `CN1CCC2(c3cccc(O)c3)CC(=O)/C(=C/c3cccc(Cl)c3)C1C2` (stereo in doubt; (+)-7) belongs 11.8 nM; to `CN1CCC2(c3cccc(O)c3)CC(=O)/C(=C/c3ccccc3)C1C2` (stereo in doubt; (-)-2), 392 nM; to `CN1CCC2(c3cccc(O)c3)CC(=O)/C(=C/c3cccc(Cl)c3)C1C2` (stereo in doubt; (-)-7), 47.6 nM.

The target of another assay is Delta-type opioid receptor (Rattus norvegicus, UniProt P33533). As to the kind of experiment: Ability to inhibit [3H]DADLE binding to rat brain delta receptor. The method, boiled down: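 [3H]DADLE (1.7-2.5 nM) on rat brain membranes, 3-4 h at 25 °C in 10 mM Tris-HCl pH 7.4 with 100 mM choline chloride, 3 mM MnCl2, 100 nM DAMGO blocking μ sites, and protease inhibitors. Nonspecific with 20 μM levallorphan. 8–10 concentrations, run twice; dilutions in Tris/1 mg/mL BSA. IC50 and slope factor from curve fitting.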
Sequence of Delta-type opioid receptor (P33533 whole entry): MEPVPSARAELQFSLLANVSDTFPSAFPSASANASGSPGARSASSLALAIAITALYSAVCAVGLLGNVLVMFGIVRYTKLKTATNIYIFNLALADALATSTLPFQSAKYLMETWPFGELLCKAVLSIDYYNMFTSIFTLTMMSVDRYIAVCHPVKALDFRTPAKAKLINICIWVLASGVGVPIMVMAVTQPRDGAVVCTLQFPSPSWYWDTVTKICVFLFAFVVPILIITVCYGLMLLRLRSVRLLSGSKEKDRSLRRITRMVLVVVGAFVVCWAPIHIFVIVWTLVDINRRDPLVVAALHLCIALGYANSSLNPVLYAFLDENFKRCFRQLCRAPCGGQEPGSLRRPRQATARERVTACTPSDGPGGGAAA
`CN1CCC2(c3cccc(O)c3)CC(=O)/C(=C/c3ccc4ccccc4c3)C1C2` (stereo not drawn) registered a Ki of 142 nM.
`CN1CCC2(c3cccc(O)c3)CC(=O)/C(=C/c3cccc(I)c3)C1C2` (stereo not drawn) showed an inhibitory constant (Ki) of 141 nM.
Still for that read-out and setting: the same measure for `CN1CCC2(c3cccc(O)c3)CC(=O)/C(=C/C3CC3)C1C2` (stereo not drawn): greater than 1000 nM.
On the same count and under the same terms, to `CN1CCC2(c3cccc(O)c3)CC(=O)/C(=C/c3ccccc3)C1C2` (single isomer, unassigned; (+)) [listing 1 of 2 here] belongs 735 nM.
The same measure, in the same setting: to `COc1ccc(/C=C2/C(=O)CC3(c4cccc(O)c4)CCN(C)C2C3)cc1` (single isomer, unassigned; (+)) [listing 1 of 2 here] belongs 127 nM; to `CN1CCC2(c3cccc(O)c3)CC(=O)/C(=C/c3ccc(I)cc3)C1C2` (single isomer, unassigned; (+)), 321 nM.
For the compound `CN1CCC2(c3cccc(O)c3)CC(=O)CC1C2` (single isomer, unassigned; (+)), the Ki came out at 505 nM.
In the case of `CN1CCC2(c3cccc(O)c3)CC(=O)/C(=C/c3ccc(Cl)cc3)C1C2` (single isomer, unassigned; (-)) [listing 1 of 2 here], the Ki is greater than 500 nM.
Still for that read-out and setting: the same measure for `COc1cccc(/C=C2/C(=O)CC3(c4cccc(O)c4)CCN(C)C2C3)c1` (stereo in doubt; 6): greater than 400 nM; for `CN1CCC2(c3cccc(O)c3)CC(=O)/C(=C/c3cccc(Cl)c3)C1C2` (stereo in doubt; 7): 222 nM; for `COc1cccc(C23CCN(C)C(C2)/C(=C\c2ccccc2)C(=O)C3)c1` (stereo in doubt; 10): greater than 500 nM.
In turn, `CN1CCC2(c3cccc(O)c3)CC(=O)/C(=C/c3cccc(Cl)c3)C1C2` (stereo in doubt; (+)-7) came in with an inhibitory constant (Ki) of 217 nM.
On the same count and under the same terms, to `CN1CCC2(c3cccc(O)c3)CC(=O)/C(=C/c3ccccc3)C1C2` (stereo in doubt; (-)-2) belongs 1990 nM; to `CN1CCC2(c3cccc(O)c3)CC(=O)/C(=C/c3cccc(Cl)c3)C1C2` (stereo in doubt; (-)-7), 386 nM.

Biological target in a further assay: not listed separately
Nature of the assay: Ability to inhibit [3H](+)-pentazocine binding to guinea pig brain Sigma receptor type 1.
Take `COc1cccc(C23CCN(C)C(C2)/C(=C\c2ccccc2)C(=O)C3)c1` (stereo in doubt; 10): the Ki stood at 138 nM.
